Laboratory results as given in ChEMBL document CHEMBL1135746, “Structure-activity relationships of the antimalarial agent artemisinin. 7. Direct modification of (+)-artemisinin and in vivo antimalarial screening of new, potential preclinical antimalarial candidates” (J Med Chem, 2002).
Values after ≈ are worked out from the molar mass of the structure shown. Values joined by “and” are separate entries in the source; they are usually repeats but may differ in a detail not shown here. Equal values may be shown once.

Tests used:
Plasmodium berghei [1] = assay: Antimalarial activity in Plasmodium berghei infected mice (Mus musculus) at 8 mg/kg/day peroral dose; format: functional; conditions: route oral
Outline: (§1)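 CD-1 mice (16-18 g), quarantined 2 weeks, then infected with P. berghei (Thompson test). Treatment was given on days 3-5 postinfection. Subcutaneous dosing was a single injection; oral dosing was by gavage of a peanut-oil suspension. Groups of 5 mice were used. Survival was scored out of 5 and parasitemia was followed up to 60 days postinfection.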

Plasmodium berghei [2] = assay: Antimalarial activity in Plasmodium berghei infected mice (Mus musculus) at 128 mg/kg/day peroral dose; format: functional; conditions: route oral; outline: as §1
Plasmodium berghei [3] = assay: Antimalarial activity in Plasmodium berghei infected mice (Mus musculus) at 32 mg/kg/day subcutaneous dose; format: functional; outline: as §1
Plasmodium berghei [4] = assay: Antimalarial activity in Plasmodium berghei infected mice (Mus musculus) at 8 mg/kg/day subcutaneous dose; format: functional; outline: as §1
Plasmodium berghei [5] = assay: Antimalarial activity in Plasmodium berghei infected mice (Mus musculus) at 32 mg/kg/day peroral dose; format: functional; conditions: route oral; outline: as §1
Plasmodium berghei [6] = assay: Antimalarial activity in Plasmodium berghei infected mice (Mus musculus) after 128 mg/kg/day subcutaneous dose; format: functional; outline: as §1
Plasmodium falciparum [7] = assay: Inhibitory activity against Plasmodium falciparum K1; format: functional, organism-based
Plasmodium berghei [8] = assay: (§2) Effective dose ED90 against Plasmodium berghei N in mice (Mus musculus) malaria model after subcutaneous administration; format: functional; conditions: Plasmodium berghei, sc; read-out: ED90
Plasmodium yoelii [9] = assay: Effective subcutaneous dose ED50 in SSV against Plasmodium yoelii sspNS; format: functional; conditions: sc
Plasmodium falciparum [10] = assay: Inhibitory activity against Plasmodium falciparum W2; format: functional, organism-based
Outline: (§3)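 Parasitized human red blood cells were used in short-term microtitre cultures. Compounds were dissolved in DMSO and diluted 400-fold in culture medium with plasma, giving a starting concentration of at least 12 500 ng/mL. Activity was measured as inhibition of parasite uptake of a radiolabelled nucleic acid precursor.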

Plasmodium yoelii [11] = assay: Effective subcutaneous dose ED90 in SSV against Plasmodium yoelii sspNS; format: functional; conditions: sc
Plasmodium falciparum [12] = assay: Inhibitory activity against Plasmodium falciparum D6; format: functional, organism-based; outline: as §3
Plasmodium yoelii [13] = assay: Effective dose after oral administration against Plasmodium yoelii sspNS for 90%inhibition in presence of DMSO; format: functional
Plasmodium berghei [14] = assay: Effective dose ED50 against Plasmodium berghei N in mice (Mus musculus) malaria model after subcutaneous administration; format: functional
Plasmodium berghei [15] = assay: (§4) Effective dose ED90 against Plasmodium berghei N in mice (Mus musculus) malaria model after peroral administration; format: functional; conditions: po
Plasmodium yoelii [16] = assay: Effective dose after oral administration against Plasmodium yoelii sspNS for 50%inhibition in presence of DMSO; format: functional
Plasmodium yoelii [17] = assay: Effective oral dose ED50 in DMSO against Plasmodium yoelii sspNS; format: functional
Plasmodium yoelii [18] = assay: Effective oral dose ED90 in DMSO against Plasmodium yoelii sspNS; format: functional
Plasmodium yoelii [19] = assay: Effective oral dose ED90 in SSV against Plasmodium yoelii sspNS; format: functional
Plasmodium berghei [20] = assay: Effective dose ED50 against Plasmodium berghei N in mice (Mus musculus) malaria model after peroral administration; format: functional
Plasmodium yoelii [21] = assay: Effective dose ED50 against Plasmodium yoelii sspNS in presence of SSV; format: functional
Plasmodium berghei [22] = assay: as §2; format: functional; conditions: sc
Outline: (§5)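 Peters' 4-day test: two batches of five male random-bred Swiss albino mice (18-22 g) were inoculated i.v. with 2 × 10⁶ P. berghei N-parasitized RBC. Drug was given once daily for four consecutive days. Compounds were dissolved in DMSO, then diluted in water for subcutaneous or oral dosing. Parasitemia was read the day after the last treatment.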

Plasmodium berghei [23] = assay: Effective dose ED90 against Plasmodium berghei N in mice (Mus musculus) malaria model after subcutaneous dose; conditions: sc
Plasmodium yoelii [24] = assay: Effective subcutaneous dose ED90 against Plasmodium yoelii sspNS; format: functional; conditions: Plasmodium yoelii, sc; read-out: ED90
Plasmodium yoelii [25] = assay: Effective subcutaneous dose ED50 against Plasmodium yoelii sspNS; format: functional; conditions: sc
Plasmodium berghei [26] = assay: Effective dose ED90 against Plasmodium berghei N in mice (Mus musculus) malaria model after oral administration; format: functional; outline: as §5
Plasmodium berghei [27] = assay: Effective dose […] against Plasmodium berghei N in a mice (Mus musculus) malaria model after oral dose; format: functional
Plasmodium falciparum [28] = assay: Inhibitory activity against Plasmodium falciparum NF54; format: functional, organism-based
Plasmodium berghei [29] = assay: Effective dose against Plasmodium berghei N in mice (Mus musculus) malaria model after subcutaneous administration; format: functional; conditions: sc; outline: as §5
Plasmodium berghei [30] = assay: Effective dose ED50 against Plasmodium berghei N and Plasmodium species infected mice (Mus musculus) after peroral dose; format: functional; conditions: po; outline: as §5
Plasmodium berghei [31] = assay: Effective dose Plasmodium berghei N in mice (Mus musculus) malaria model after subcutaneous administration; format: functional; conditions: sc; outline: as §5
Plasmodium berghei [32] = assay: as §4; format: functional; conditions: po; outline: as §5; remark: listed apart in the source
[33] = Plasmodium berghei, sc, read-out: ED50
[34] = Plasmodium berghei, po, read-out: ED50

`C[C@@H]1CC[C@H]2[C@@H](CCCc3ccc(Cl)c(Cl)c3)CO[C@@H]3OC4(C)CC[C@@H]1[C@]32OO4` (single isomer, unassigned) was tested, and the Activity (Plasmodium berghei [1]) was 0, the Activity (Plasmodium berghei [2]) was 5 and the Activity (Plasmodium berghei [3]) was 5. It also gave an Activity (Plasmodium berghei [4]) of 0, an Activity (Plasmodium berghei [5]) of 5 and an Activity (Plasmodium berghei [6]) of 5.

In the case of `C[C@@H]1CC[C@H]2[C@@H](CCCc3ccc(F)cc3)CO[C@@H]3OC4(C)CC[C@@H]1[C@]32OO4` (single isomer, unassigned), the Activity (Plasmodium berghei [1]) is reported as 1, the Activity (Plasmodium berghei [2]) is reported as 5 and the Activity (Plasmodium berghei [3]) is reported as 5. It also gave an Activity (Plasmodium berghei [4]) of 0, an Activity (Plasmodium berghei [5]) of 5 and an Activity (Plasmodium berghei [6]) of 5.

Compound `C[C@@H]1CC[C@H]2[C@@H](CCCc3cc(F)cc(F)c3)CO[C@@H]3OC4(C)CC[C@@H]1[C@]32OO4` (single isomer, unassigned) has an IC50 (Plasmodium falciparum [7]) of 3.2 ng/mL (≈ 0.00783 µM), an ED90 (Plasmodium berghei [8]) of 2 mg/kg and an ED50 (Plasmodium yoelii [9]) of 2.2 mg/kg. It also gave an IC50 (Plasmodium falciparum [10]) of 6.5 ng/mL (≈ 0.0159 µM), an ED90 (Plasmodium yoelii [11]) of 6.5 mg/kg and an IC50 (Plasmodium falciparum [12]) of 0.82 ng/mL (≈ 0.00201 µM). The ED90 (Plasmodium yoelii [13]) was 7.5 mg/kg, the ED50 (Plasmodium berghei [14]; [33]) was 1.3 mg/kg and the ED90 (Plasmodium berghei [15]) was 5.7 mg/kg. The ED50 (Plasmodium yoelii [16]) was 2.3 mg/kg.

For `C[C@@H]1CC[C@H]2[C@@H](CCCc3cc(C(F)(F)F)cc(C(F)(F)F)c3)CO[C@@H]3OC4(C)CC[C@@H]1[C@]32OO4` (single isomer, unassigned), the IC50 (Plasmodium falciparum [7]) was 4.06 ng/mL (≈ 0.00798 µM), the ED50 (Plasmodium yoelii [17]) was 1.5 mg/kg and the ED90 (Plasmodium berghei [8]) was 1.7 mg/kg. For the same compound, the ED90 (Plasmodium yoelii [18]) was 3.6 mg/kg, the IC50 (Plasmodium falciparum [10]) was 7.11 ng/mL (≈ 0.014 µM) and the IC50 (Plasmodium falciparum [12]) was 0.78 ng/mL (≈ 0.00153 µM). For the same compound, the ED90 (Plasmodium yoelii [19]) was 12 mg/kg, the ED50 (Plasmodium berghei [20]; [34]) was 2.6 mg/kg and the ED50 (Plasmodium berghei [14]; [33]) was 0.9 mg/kg. For the same compound, the ED50 (Plasmodium yoelii [21]) was 4.2 mg/kg and the ED90 (Plasmodium berghei [15]) was 5 mg/kg.

Work on `C[C@@H]1CC[C@H]2[C@@H](C)C(=O)O[C@@H]3O[C@@]4(C)CC[C@@H]1[C@]32OO4` [ARTEMISININ] yielded an Activity (Plasmodium berghei [1]) of 0, an Activity (Plasmodium berghei [2]) of 0 and an Activity (Plasmodium berghei [3]) of 3. It also gave an Activity (Plasmodium berghei [4]) of 0, an Activity (Plasmodium berghei [5]) of 0 and an Activity (Plasmodium berghei [6]) of 5.

With `CCN(CC)CCCC(C)Nc1ccnc2cc(Cl)ccc12` (stereo not given) [CHLOROQUINE] the ED90 (Plasmodium berghei [22]) was 3.4 mg/kg, the ED90 (Plasmodium berghei [23]) was 1.8 mg/kg and the ED90 (Plasmodium yoelii [24]) was 28 mg/kg. It also gave an ED90 (Plasmodium berghei [8]) of 3 mg/kg, an ED50 (Plasmodium yoelii [25]) of 1.6 mg/kg and an ED50 (Plasmodium berghei [14]; [33]) of 1.5 mg/kg.

`OC(c1cc(C(F)(F)F)nc2c(C(F)(F)F)cccc12)C1CCCCN1` (stereo not given) [MEFLOQUINE] showed an ED90 (Plasmodium berghei [26]) of 5.1 mg/kg, an ED90 (Plasmodium yoelii [24]) of 6 mg/kg and an ED90 (Plasmodium berghei [8]) of 2.3 mg/kg. The ED50 (Plasmodium berghei [27]) was 3.3 mg/kg, the ED50 (Plasmodium yoelii [25]) was 2.3 mg/kg and the ED50 (Plasmodium berghei [14]; [33]) was 1.1 mg/kg.

For `C=C[C@H]1CN2CC[C@H]1C[C@H]2[C@H](O)c1ccnc2ccc(OC)cc12` [QUININE], the ED90 (Plasmodium berghei [8]) was 1050 mg/kg, the IC50 (Plasmodium falciparum [10]) was 150 ng/mL (≈ 0.462 µM) and the IC50 (Plasmodium falciparum [12]) was 160 ng/mL (≈ 0.492 µM). For the same compound, the ED50 (Plasmodium berghei [20]; [34]) was 71 mg/kg, the ED50 (Plasmodium berghei [14]; [33]) was 83 mg/kg and the IC50 (Plasmodium falciparum [28]) was 9.08 ng/mL (≈ 0.028 µM). It also gave an ED90 (Plasmodium berghei [15]) of 118 mg/kg.

`C[C@H]1[C@H](OC(=O)CCC(=O)[O-])O[C@@H]2O[C@@]3(C)CC[C@H]4[C@H](C)CC[C@@H]1[C@@]24OO3.[Na+]` [SODIUM ARESUNATE] showed an ED90 (Plasmodium berghei [29]) greater than 10 mg/kg, an ED90 (Plasmodium berghei [30]) greater than 10 mg/kg and an ED50 (Plasmodium berghei [31]) greater than 10 mg/kg. For the same compound, the ED90 (Plasmodium berghei [32]) was greater than 10 mg/kg, the ED50 (Plasmodium berghei [20]) was 1.6 mg/kg and the ED50 (Plasmodium berghei [20]; [34]) was 2.4 mg/kg. For the same compound, the ED50 (Plasmodium berghei [14]) was 0.8 mg/kg and 1.8 mg/kg.
